From ChEMBL document CHEMBL1143394, “Benzopyridooxathiazepine derivatives as novel potent antimitotic agents” (Bioorg Med Chem, 2009)

Assays:
L1210 [1] = test: Cytotoxicity against mouse L1210 cells after 48 hrs by MTT assay; assay type: functional, cell-based; details: L1210, 48 h
In short: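 Murine L1210 cells in RPMI 1640 with 10% FCS, glutamine, antibiotics and HEPES pH 7.4, exposed 48 h to graded concentrations. MTT added for 4 h at 37 °C, formazan dissolved in DMSO, OD 540 nm. IC50 (50% OD reduction vs untreated controls) by linear regression on linear zone of dose–response; triplicate.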

A549 = test: Cytotoxicity against human A549 cells after 96 hrs by MTA assay; assay type: functional
In short: (§1)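 Adherent DU145, HT29, A549, KB 3-1 and KB-A1 cells grown in RPMI 1640 with 10% FCS, 2 mM glutamine, antibiotics and HEPES pH 7.4. Seeded, grown 2 days, then exposed to compound 96 h (about 4 doubling times). MTT added for 4 h at 37 °C, formazan dissolved in DMSO, read at 540 nm. IC50 from linear regression on linear part of dose–response; triplicate.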

DU-145 = test: Cytotoxicity against human DU145 cells after 96 hrs by MTA assay; assay type: functional; in short: as §1
L1210 [2] = test: Cell cycle arrest in mouse L1210 cells assessed as accumulation at G1 phase at 200 nM after 21 hrs by flow cytometry using propidium iodide staining; assay type: functional
In short: (§2)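 L1210 cells exposed to compound for 21 h (two doubling times), fixed in 70% ethanol, washed, stained 30 min at 20 °C in D-PBS with RNAse and propidium iodide; 10⁴ cells per sample analysed by flow cytometry for G1, S, G2+M and 8N (tetraploid) fractions.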

L1210 [3] = test: Cell cycle arrest in mouse L1210 cells assessed as accumulation at S phase at 200 nM after 21 hrs by flow cytometry using propidium iodide staining; assay type: functional; in short: as §2
L1210 [4] = test: Cell cycle arrest in mouse L1210 cells assessed as accumulation at G2/M phase at 200 nM after 21 hrs by flow cytometry using propidium iodide staining; assay type: functional; in short: as §2
L1210 [5] = test: Cell cycle arrest in mouse L1210 cells assessed as accumulation of tetraploid cells at 200 nM after 21 hrs by flow cytometry using propidium iodide staining; assay type: functional; in short: as §2
L1210 [6] = test: Cell cycle arrest in mouse L1210 cells assessed as accumulation at G2/M phase at 25 nM after 21 hrs by flow cytometry using propidium iodide staining; assay type: functional; in short: as §2
[7] = Cytotoxicity against adriamycin-resistant human KB-A1 cells after 96 hrs by MTA assay; assay type: functional; in short: as §1
[8] = Cytotoxicity against human KB-3-1 cells after 96 hrs by MTA assay; assay type: functional; in short: as §1
HT-29 = test: Cytotoxicity against human HT29 cells after 96 hrs by MTA assay; assay type: functional; in short: as §1
L1210 [9] = test: Cell cycle arrest in mouse L1210 cells assessed as accumulation at G1 phase at 25 nM after 21 hrs by flow cytometry using propidium iodide staining; assay type: functional; in short: as §2
L1210 [10] = test: Cell cycle arrest in mouse L1210 cells assessed as accumulation at S phase at 25 nM after 21 hrs by flow cytometry using propidium iodide staining; assay type: functional; in short: as §2
L1210 [11] = test: Cell cycle arrest in mouse L1210 cells assessed as accumulation of tetraploid cells at 25 nM after 21 hrs by flow cytometry using propidium iodide staining; assay type: functional; in short: as §2
[12] = Inhibition of tubulin polymerization
P388 [13] = test: Antitumor activity against mouse P388 cells xenografted in B6D2F1 mouse at 100 mg/kg, iv relative to control; assay type: functional
In short: (§3)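 P388 leukaemia cells inoculated ip at 10⁶ cells/mouse into B6D2F1 mice on day 0; compound given once ip or iv on day 1. Result expressed as % T/C = median survival time of treated over untreated controls ×100.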

P388 [14] = test: Antitumor activity against mouse P388 cells xenografted in B6D2F1 mouse at 50 to 100 mg/kg, ip relative to control; assay type: functional; details: dose mg/kg 50-100; route intraperitoneal; in short: as §3
[15] = Metabolic stability in mouse liver microsomes assessed as bioavailability; assay type: ADME, Microsome; details: read-out: Metabolic Bioavailability
[16] = Metabolic stability in human liver microsomes assessed as bioavailability; assay type: ADME, Microsome; details: read-out: Metabolic Bioavailability
P388 [17] = test: Antitumor activity against mouse P388 cells xenografted in B6D2F1 mouse assessed as survivality at 100 mg/kg, iv; assay type: functional
In short: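 P388 murine leukemia cells inoculated intraperitoneally (10⁶ cells/mouse) into B6D2F1 mice on day 0. Single intravenous dose given on day 1. Readout is percent T/C: median survival time of treated mice divided by median survival time of controls, ×100.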

P388 [18] = test: Antitumor activity against mouse P388 cells xenografted in B6D2F1 mouse assessed as survivality at 50 to 100 mg/kg, ip; assay type: functional; details: dose mg/kg 50-100, route intraperitoneal
L1210 [19] = test: Cell cycle arrest in mouse L1210 cells assessed as accumulation at G1 phase at 100 nM after 21 hrs by flow cytometry using propidium iodide staining; assay type: functional; in short: as §2
L1210 [20] = test: Cell cycle arrest in mouse L1210 cells assessed as accumulation at S phase at 100 nM after 21 hrs by flow cytometry using propidium iodide staining; assay type: functional; in short: as §2
L1210 [21] = test: Cell cycle arrest in mouse L1210 cells assessed as accumulation at G2/M phase at 100 nM after 21 hrs by flow cytometry using propidium iodide staining; assay type: functional; in short: as §2
L1210 [22] = test: Cell cycle arrest in mouse L1210 cells assessed as accumulation of tetraploid cells at 100 nM after 21 hrs by flow cytometry using propidium iodide staining; assay type: functional; in short: as §2
L1210 [23] = test: Cell cycle arrest in mouse L1210 cells assessed as accumulation at G1 phase at 50 nM after 21 hrs by flow cytometry using propidium iodide staining; assay type: functional; in short: as §2
L1210 [24] = test: Cell cycle arrest in mouse L1210 cells assessed as accumulation at S phase at 50 nM after 21 hrs by flow cytometry using propidium iodide staining; assay type: functional; in short: as §2
L1210 [25] = test: Cell cycle arrest in mouse L1210 cells assessed as accumulation at G2/M phase at 50 nM after 21 hrs by flow cytometry using propidium iodide staining; assay type: functional; in short: as §2
L1210 [26] = test: Cell cycle arrest in mouse L1210 cells assessed as accumulation of tetraploid cells at 50 nM after 21 hrs by flow cytometry using propidium iodide staining; assay type: functional; in short: as §2

Molecule O=S1(=O)Oc2ccccc2N=C2C1=CC=CN2CCc1ccc(-c2ccccc2)cc1 has an IC50 (L1210 [1]) of 5 µM.
COc1ccc(CCN2c3cc(C)ccc3OS(=O)(=O)c3cccnc32)cc1 showed an IC50 (L1210 [1]) of 22.5 µM.
For O=S1(=O)Oc2ccccc2N(CCc2cccc3ccccc23)c2ncccc21, the IC50 (L1210 [1]) was > 100 µM.
COc1ccc(CCN2C=CC=C3C2=Nc2cc(OC)ccc2OS3(=O)=O)cc1 showed an Activity (A549) of 99.1 nM, an Activity (DU-145) of 116 nM and an IC50 (L1210 [1]) of 0.043 µM. The Activity (L1210 [2]) was 8%, the Activity (L1210 [3]) was 11% and the Activity (L1210 [4]) was 22%. It also gave an Activity (L1210 [5]) of 59%.
With COc1cccc(CCN2C=CC=C3C2=Nc2ccccc2OS3(=O)=O)c1 the IC50 (L1210 [1]) was 0.8 µM.
Work on COc1ccc(CCN2C=CC=C3C2=Nc2ccccc2OS3(=O)=O)cc1 yielded an Activity (L1210 [6]) of 25%, an Activity [7] of 13.2 nM and an Activity [8] of 16 nM. The Activity (HT-29) was 10 nM, the Activity (A549) was 11.5 nM and the Activity (DU-145) was 17 nM. It also gave an IC50 (L1210 [1]) of 0.0095 µM, an Activity (L1210 [9]) of 4% and an Activity (L1210 [10]) of 3%. The Activity (L1210 [11]) was 60%, the INH [12] was 2.2 µM and the T/C (P388 [13]) was 141%. For the same molecule, the T/C (P388 [14]) was 161%, the bioavailability [15] was < 12% and the bioavailability [16] was < 12%. For the same molecule, the Activity (P388 [17]) was 41% and the Activity (P388 [18]) was 61%.
Molecule COc1ccccc1CCN1C=CC=C2C1=Nc1ccccc1OS2(=O)=O has an IC50 (L1210 [1]) of 14.8 µM.
In the case of COc1ccc(CCN2C=CC=C3C2=Nc2cc(C)ccc2OS3(=O)=O)cc1, the Activity (HT-29) is reported as 50.2 nM, the IC50 (L1210 [1]) is reported as 0.037 µM and the Activity (L1210 [19]) is reported as 4%. The Activity (L1210 [20]) was 3%, the Activity (L1210 [21]) was 17% and the Activity (L1210 [22]) was 75%.
In the case of COc1ccc(CCN2C=CC=C3C2=Nc2cc(Cl)ccc2OS3(=O)=O)cc1, the Activity (HT-29) is reported as 27.1 nM, the Activity (DU-145) is reported as 42.3 nM and the IC50 (L1210 [1]) is reported as 0.027 µM. For the same molecule, the Activity (L1210 [23]) was 3%, the Activity (L1210 [24]) was 3% and the Activity (L1210 [25]) was 29%. The Activity (L1210 [26]) was 65%.
Work on O=S1(=O)Oc2ccccc2N=C2C1=CC=CN2CCc1cccc2ccccc12 yielded an IC50 (L1210 [1]) of 9.6 µM.
COc1cc(CCN2c3ccccc3OS(=O)(=O)c3cccnc32)cc(OC)c1OC showed an IC50 (L1210 [1]) of 36.8 µM.
With COc1ccccc1CCN1c2ccccc2OS(=O)(=O)c2cccnc21 the IC50 (L1210 [1]) was > 10 µM.
With COc1ccc(CN2c3ccccc3OS(=O)(=O)c3cccnc32)cc1 the IC50 (L1210 [1]) was 0.77 µM.
In the case of COc1ccc(CCCN2c3ccccc3OS(=O)(=O)c3cccnc32)cc1, the IC50 (L1210 [1]) is reported as 15.4 µM.
Molecule O=S1(=O)Oc2ccccc2N=C2C1=CC=CN2CCc1ccc(O)cc1 has an IC50 (L1210 [1]) of 0.6 µM.
For COc1ccc(CCN2C=CC=C3C2=Nc2ccccc2NS3(=O)=O)cc1, the IC50 (L1210 [1]) was 0.3 µM.
For COc1ccc(CCCN2C=CC=C3C2=Nc2ccccc2OS3(=O)=O)cc1, the IC50 (L1210 [1]) was 8.6 µM.
Work on COc1ccc(CN2C=CC=C3C2=Nc2ccccc2OS3(=O)=O)cc1 yielded an IC50 (L1210 [1]) of 3.2 µM.
In the case of COc1ccc(CCN2c3ccccc3OS(=O)(=O)c3cccnc32)cc1, the IC50 (L1210 [1]) is reported as 26.5 µM.
Work on COc1cc([C@@H]2c3cc4c(cc3C[C@H]3COC(=O)[C@@H]32)OCO4)cc(OC)c1OC yielded an INH [12] of 2.4 µM.
With COc1ccc(CCN2c3cc(OC)ccc3OS(=O)(=O)c3cccnc32)cc1 the IC50 (L1210 [1]) was 11.2 µM.
COc1cc(CCN2C=CC=C3C2=Nc2ccccc2OS3(=O)=O)cc(OC)c1OC gave an IC50 (L1210 [1]) of 27.7 µM.
With O=S1(=O)Oc2ccccc2N=C2C1=CC=CN2CCc1ccc(OCc2ccccc2)cc1 the IC50 (L1210 [1]) was > 100 µM.
